Measured values from ChEMBL document CHEMBL3272005 (J Med Chem, 1978).

Key:
[1] = species on record: Mus musculus; assay: Carcinogenic activity in Swiss albino mouse; assay type: toxicity, organism-based; details: in vivo
[2] = Drug level in po dosed human urine treated with lidocaine; assay type: ADME, organism-based; details: in vivo
In short: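 Analysed by chemical-ionization MS stable isotope dilution, with deuterated N-hydroxy analogues as internal standards. Samples were measured before and after TiCl3 reduction. Released 2,6-dimethylaniline was followed by m/e 122/124 ratios and by GC-CIMS selected ion monitoring. Values are given as % of dose.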

[3] = Drug level in ventricular arrthymia patient urine treated with lidocaine at 1.4 mg/min, iv administered for 36 hrs measured after 30 hrs measured after 30 hrs; assay type: ADME, organism-based; details: human, in vivo
In short: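 Aliquots were analysed immediately after collection by CIMS stable isotope dilution with deuterated analogues as internal standards. Analysis was run before and after TiCl3 reduction of the urine.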

[4] = Plasma concentration in ventricular arrthymia patient at 1.4 mg/min, iv administered for 36 hrs measured after 30 hrs; assay type: ADME, organism-based; details: human
[5] = tested on: Salmonella typhimurium; assay: Genotoxicity in Salmonella typhimurium TA-1538 after 2 days by Ames test in presence of C57BL/6J mouse liver S9 fraction relative to control; assay type: toxicity, organism-based; details: salmonella enterica subsp. enterica serovar typhimurium, s9, 48 h
[6] = tested on: Salmonella typhimurium; assay: Genotoxicity in Salmonella typhimurium TA-1538 after 2 days by Ames test relative to control; assay type: toxicity, organism-based; details: salmonella enterica subsp. enterica serovar typhimurium, 48 h
In short: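 Compounds were tested at 1, 10, 100 and 500 μg, added in Me2SO to top agar. His+ revertant colonies were counted after 2 days at 37 °C and compared with Me2SO-only plates.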

| SMILES | Activity [1] | Drug excretion [2] | Drug excretion [3] | concentration at 30 h [4] [ng/mL] | Activity [5] | Activity [6] |
| --- | --- | --- | --- | --- | --- | --- |
| [2H]C([2H])(C)N(CC(=O)N(O)c1c(C)cccc1C)C([2H])([2H])C | Non-toxic |  |  |  |  |  |
| CCN(CC)CC(=O)Nc1c(C)cccc1C [LIDOCAINE] |  | metabolite_detected | metabolite_detected | 3100 |  |  |
| CCN(CC)CC(=O)N(O)c1c(C)cccc1C | Non-toxic |  |  |  | Non-toxic | Non-toxic |
| [2H]C([2H])(C)N(CC)CC(=O)Nc1c(C)cccc1C |  | metabolite_detected | metabolite_detected |  |  |  |
| Cc1cccc(C)c1NO | Non-toxic | metabolite_detected | metabolite_detected |  | Non-toxic | Non-toxic |
| CCNCC(=O)Nc1c(C)cccc1C |  | metabolite_detected | metabolite_detected | 680 | Non-toxic | Non-toxic |
| Cc1cccc(C)c1N |  |  |  |  | Non-toxic | Non-toxic |
| [2H]C([2H])([2H])CNCC(=O)N(O)c1c(C)cccc1C | Non-toxic |  |  |  |  |  |
| [2H]C([2H])(NCC)C(=O)Nc1c(C)cccc1C |  | metabolite_detected | metabolite_detected |  |  |  |
| Cc1cccc(C)c1N(O)C(=O)CCl | Non-toxic |  |  |  |  |  |
| CCNCC(=O)N(O)c1c(C)cccc1C | Non-toxic |  |  |  | Non-toxic | Non-toxic |
